ChEMBL document CHEMBL1121917, “Structure--activity relationships in a broad-spectrum anthelmintic series. Acid chloride phenylhydrazones. 1. Aryl substitutions and chloride variations” (1981)

Tests used:
Mus musculus [1] = species: Mus musculus; test: Percent clearance of Nematospiroides dubius from mouse after oral treatment of 0.32 mg/mouse/day; type: functional
Outline: (§1)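 Mice naturally carrying Syphacia obvelata were experimentally infected with Nematospiroides dubius and Hymenolepis nana, then grouped after a 2-week prepatency. Finely ground compound was suspended in aqueous 0.10% carboxymethylcellulose, 0.04% polysorbate 80 and 0.0042% polyparaben, and 0.1 mL was given orally by cannula once daily for 4 days to five mice. Necropsy followed 2 days later, scoring presence or absence of each parasite. Control clearance was subtracted from the treated clearance.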

Mus musculus [2] = species: Mus musculus; test: Percent clearance of Syphacaia obvelata from mouse after oral treatment of 0.32 mg/mouse/day; type: functional; outline: as §1
Canis familiaris [3] = species: Canis familiaris; test: Percent reduction in Uncinaria eggs per gram, after oral treatment of 100 mg/dog dose of compound in a single treatment; type: functional, Canis lupus familiaris, Egg
Outline: (§2)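 Dogs naturally infected with Toxascaris leonina were experimentally infected with mixed Ancylostoma caninum and Uncinaria stenocephala larvae. Finely ground compound was given orally in gelatin capsules. Three egg count determinations were made before and three after treatment in each experiment.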

Canis familiaris [4] = species: Canis familiaris; test: Percent reduction in Toxascaris eggs per gram, after oral treatment of 100 mg/dog dose of compound in a single treatment; type: functional, Canis lupus familiaris, Egg; outline: as §2
Canis familiaris [5] = species: Canis familiaris; test: Percent reduction in Ancylostoma eggs per gram, after oral treatment of 100 mg/dog dose of compound in a single treatment; type: functional, Canis lupus familiaris, Egg
Outline: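 Dogs naturally infected with Toxascaris leonina were experimentally infected with mixed Ancylostoma caninum and Uncinaria stenocephala larvae. Finely ground compound was given orally in gelatin capsules. Fecal egg counts were taken three times before and three times after treatment, and activity was taken as the fall in egg counts.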

Ovis aries [6] = test: Percent reduction in Trichuris eggs per gram, after treatment with 100 mg/kg dose of compound perorally in sheep; type: functional, Egg; details: route oral
Outline: (§3)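 Naturally parasitized lambs, dosed orally either with a suspension by stomach tube or with finely ground compound in gelatin capsules by balling gun. Activity was scored by the clinical test method, meaning a significant fall in helminth egg counts after treatment.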

Ovis aries [7] = test: Percent reduction in Haemonchus eggs per gram, after treatment with 100 mg/kg dose of compound perorally in sheep; type: functional, Egg; details: route oral
Outline: (§4)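 Naturally parasitized lambs received compound orally, either as the aqueous suspension by stomach tube or as finely ground powder in gelatin capsules by balling gun. Activity was judged by the clinical test method, as a significant decrease in posttreatment helminth egg counts.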

Ovis aries [8] = test: Percent reduction in Oesophagostomum eggs per gram, after treatment with 100 mg/kg dose of compound perorally in sheep; type: functional, Egg; details: route oral
Outline: (§5)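 Naturally parasitized lambs were dosed orally at the stated mg/kg. Dosing was either as a suspension of finely ground compound by stomach tube, or as ground compound weighed into gelatin capsules and given by balling gun. Activity was scored by the clinical test method: the decrease in posttreatment helminth eggs per gram.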

Ovis aries [9] = test: Percent reduction in Trichostrongylus eggs per gram, after treatment with 100 mg/kg dose of compound perorally in sheep; type: functional, Egg; details: route oral; outline: as §3
Ovis aries [10] = test: Percent reduction in Ostertagia eggs per gram, after treatment with 100 mg/kg dose of compound perorally in sheep; type: functional, Egg; details: route oral; outline: as §5
Ovis aries [11] = test: Percent reduction in Cooperia eggs per gram, after treatment with 100 mg/kg dose of compound perorally in sheep; type: functional, Egg; details: route oral; outline: as §4
Ovis aries [12] = test: Percent reduction in Strongyloides eggs per gram, after treatment with 100 mg/kg dose of compound perorally in sheep; type: functional, Egg; details: route oral; outline: as §3
Mus musculus [13] = species: Mus musculus; test: Percent clearance of Nematospiroides dubius from mouse after oral treatment of 7.5 mg/mouse/day; type: functional; outline: as §1
Mus musculus [14] = species: Mus musculus; test: Percent clearance of Syphacaia obvelata from mouse after oral treatment of 7.5 mg/mouse/day; type: functional; outline: as §1
Canis familiaris [15] = species: Canis familiaris; test: percent reduction in Ancylostoma eggs per gram, after oral treatment of 100 mg/dog dose of compound in a single treatment; type: functional, Canis lupus familiaris, Egg; outline: as §2
Ovis aries [16] = test: Percent reduction in Haemonchus eggs per gram, after treatment of 100 mg/kg dose of compound perorally in sheep; Toxic; type: functional, organism-based; set-up: dose 100 mg/kg; details: Egg; outline: as §4
Canis familiaris [17] = species: Canis familiaris; test: Percent reduction in Uncinaria eggs per gram, after oral treatment of 200 mg/dog dose of compound in a single treatment; type: functional, Canis lupus familiaris, Egg; outline: as §2
Mus musculus [18] = species: Mus musculus; test: Percent clearance of Nematospiroides dubius from mouse after oral treatment of 3.75 mg/mouse/day; type: functional; outline: as §1
Mus musculus [19] = species: Mus musculus; test: Percent clearance of Syphacaia obvelata from mouse after oral treatment of 3.75 mg/mouse/day; type: functional; outline: as §1
Mus musculus [20] = species: Mus musculus; test: Percent clearance of Hymenolepis nana from mouse after oral treatment of 7.5 mg/mouse/day; type: functional; outline: as §1
Mus musculus [21] = species: Mus musculus; test: Percent clearance of Nematospiroides dubius from mouse after oral treatment of 0.47 mg/mouse/day; type: functional; outline: as §1
Mus musculus [22] = species: Mus musculus; test: Percent clearance of Syphacaia obvelata from mouse after oral treatment of 0.47 mg/mouse/day; type: functional; outline: as §1
Mus musculus [23] = species: Mus musculus; test: Percent clearance of Nematospiroides dubius from mouse after oral treatment of 1.87 mg/mouse/day; type: functional; outline: as §1
Mus musculus [24] = species: Mus musculus; test: Percent clearance of Syphacaia obvelata from mouse after oral treatment of 1.87 mg/mouse/day; type: functional; outline: as §1
Ovis aries [25] = test: Percent reduction in Haemonchus eggs per gram, after treatment of 150 mg/kg dose of compound perorally; Toxic; details: Egg
Ovis aries [26] = test: Percent reduction in Trichuris eggs per gram, after oral treatment of 100 mg/kg dose of compound perorally in sheep; type: functional, Egg
Ovis aries [27] = test: Percent reduction in Oesophagostomum eggs per gram, after oral treatment of 100 mg/kg dose of compound perorally in sheep; type: functional, Egg; outline: as §5
Ovis aries [28] = test: Percent reduction in Nematodirus eggs per gram, after oral treatment of 100 mg/kg dose of compound perorally in sheep; type: functional, Egg; outline: as §5
Ovis aries [29] = test: Percent reduction in Trichostrongylus eggs per gram, after oral treatment of 100 mg/kg dose of compound perorally in sheep; type: functional, Egg; outline: as §3
Ovis aries [30] = test: Percent reduction in Ostertagia eggs per gram, after oral treatment of 100 mg/kg dose of compound perorally in sheep; type: functional, Egg; outline: as §5
Ovis aries [31] = test: Percent reduction in Haemonchus eggs per gram, after oral treatment of 100 mg/kg dose of compound perorally in sheep; type: functional, Egg; outline: as §4
Ovis aries [32] = test: Percent reduction in Strongyloides eggs per gram, after oral treatment of 100 mg/kg dose of compound perorally in sheep; type: functional, Egg; outline: as §3
Canis familiaris [33] = species: Canis familiaris; test: percent reduction in Toxascaris eggs per gram, after oral treatment of 50 mg/dog dose of compound in a single treatment; type: functional, Canis lupus familiaris, Egg; outline: as §2
Canis familiaris [34] = species: Canis familiaris; test: percent reduction in Uncinaria eggs per gram, after oral treatment of 50 mg/dog dose of compound in a single treatment; type: functional, Canis lupus familiaris, Egg; outline: as §2

## Cl/C(=N\Nc1ccc(Br)cc1Br)c1ccccc1
Mus musculus [1]
  Parasite_Clearance: 0%
Mus musculus [2]
  Parasite_Clearance: 0%

## Cc1ccccc1/C(Cl)=N/Nc1c(Cl)cc(Cl)cc1Cl
Canis familiaris [3]
  Reduction: 20%
Canis familiaris [4]
  Reduction: 100%
Canis familiaris [5]
  Reduction: 0%
Ovis aries [6]
  Reduction: 0%
Ovis aries [7]
  Reduction: 85%
Ovis aries [8]
  Reduction: 11%
Ovis aries [9]
  Reduction: 14%
Ovis aries [10]
  Reduction: 67%
Ovis aries [11]
  Reduction: 33%
Ovis aries [12]
  Reduction: 85%

## O=[N+]([O-])c1ccc(/C(Cl)=N/Nc2ccccc2)c(Cl)c1
Mus musculus [13]
  Parasite_Clearance: 0%
Mus musculus [14]
  Parasite_Clearance: 0%

## Cl/C(=N\Nc1ccc(Cl)c(Cl)c1)c1ccccc1
Canis familiaris [3]
  Reduction: 0%
Canis familiaris [15]
  Reduction: 0%
Canis familiaris [4]
  Reduction: 0%
Ovis aries [16]
  Reduction: Toxic

## Cc1cc(/C(Cl)=N/Nc2ccccc2)ccc1[N+](=O)[O-]
Canis familiaris [3]
  Reduction: 0%
Canis familiaris [17]
  Reduction: 55%
Mus musculus [18]
  Parasite_Clearance: 80%
Mus musculus [19]
  Parasite_Clearance: 100%

## Cl/C(=N\Nc1c(Cl)cc(Cl)cc1Cl)c1c(Cl)cccc1Cl
Mus musculus [13]
  Parasite_Clearance: 0%
Mus musculus [20]
  Parasite_Clearance: 0%

## Cl/C(=N\Nc1ccccc1)c1ccc(Cl)cc1Cl
Mus musculus [21]
  Parasite_Clearance: 0%
Mus musculus [22]
  Parasite_Clearance: 0%

## Cl/C(=N\Nc1ccc(Cl)cc1)c1ccccc1
Mus musculus [21]
  Parasite_Clearance: 100%
Mus musculus [22]
  Parasite_Clearance: 80%

## Cl/C(=N\Nc1ccccc1)c1cccc(Cl)c1
Mus musculus [23]
  Parasite_Clearance: 100%
Mus musculus [24]
  Parasite_Clearance: 100%
Ovis aries [25]
  Reduction: Toxic

## Cl/C(=N\Nc1ccccc1)c1ccc(Cl)cc1
Ovis aries [26]
  Reduction: 0%
Ovis aries [27]
  Reduction: 100%
Ovis aries [28]
  Reduction: 100%
Ovis aries [29]
  Reduction: 99%
Ovis aries [30]
  Reduction: 100%
Ovis aries [31]
  Reduction: 100%
Ovis aries [32]
  Reduction: 100%

## Cl/C(=N\Nc1c(Cl)cc(Cl)cc1Cl)c1cccc(Cl)c1
Mus musculus [13]
  Parasite_Clearance: 50%
Mus musculus [14]
  Parasite_Clearance: 100%

## Cl/C(=N\Nc1ccccc1)c1ccccc1Cl
Mus musculus [23]
  Parasite_Clearance: 40%
Mus musculus [24]
  Parasite_Clearance: 20%

## Cc1cc(Cl)ccc1N/N=C(\Cl)c1ccccc1
Mus musculus [13]
  Parasite_Clearance: 0%
Mus musculus [14]
  Parasite_Clearance: 0%

## CC(C)c1ccc(/C(Cl)=N/Nc2ccccc2)cc1
Mus musculus [21]
  Parasite_Clearance: 0%
Mus musculus [22]
  Parasite_Clearance: 0%

## Cc1ccccc1N/N=C(\Cl)c1ccccc1
Mus musculus [21]
  Parasite_Clearance: 100%
Mus musculus [22]
  Parasite_Clearance: 0%

## Cl/C(=N\Nc1c(Cl)cc(Cl)cc1Cl)c1ccc(Cl)c(Cl)c1
Mus musculus [13]
  Parasite_Clearance: 0%
Mus musculus [20]
  Parasite_Clearance: 0%

## Cl/C(=N\Nc1ccccc1)c1ccc(Cl)c(Cl)c1
Mus musculus [13]
  Parasite_Clearance: 100%

## Cl/C(=N\Nc1cc(Cl)cc(Cl)c1)c1ccccc1
Canis familiaris [33]
  Reduction: 40%
Canis familiaris [34]
  Reduction: 57%
Ovis aries [6]
  Reduction: 100%
Ovis aries [7]
  Reduction: 97%
Ovis aries [8]
  Reduction: 0%
Ovis aries [9]
  Reduction: 100%
Ovis aries [10]
  Reduction: 100%
Ovis aries [12]
  Reduction: 45%

## Cl/C(=N\Nc1c(Cl)cc(Cl)cc1Cl)c1ccc(Br)cc1
Mus musculus [18]
  Parasite_Clearance: 0%
Mus musculus [19]
  Parasite_Clearance: 40%

## Cl/C(=N\Nc1cc(Cl)c(Cl)cc1Cl)c1ccccc1
Mus musculus [18]
  Parasite_Clearance: 0%
Mus musculus [19]
  Parasite_Clearance: 33%
